Measurements taken from ChEMBL document CHEMBL5030505, “Assessment of NR4A Ligands That Directly Bind and Modulate the Orphan Nuclear Receptor Nurr1” (J Med Chem, 2020).
Activity calls are given as the source filed them. No cut-off for these calls is given here.

Experiments:
Type in all cases: cell-based
PC-12 [1] = assay: Modulation of Gal4-fused VP16 expressed in PC12 cells co-transfected with UAS repoter gene assessed as decrease in luciferase activity at 1.55 to 15 uM incubated for 18 hrs by luciferase reporter gene assay; settings: Human alphaherpesvirus 2, filed as modulator, dose 1.55-15 µM
Outline: (§1)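 Constitutive control: cells transfected (Lipofectamine 2000) with Gal4-VP16 expression plasmid (2 μg) plus 5xUAS-luciferase reporter (2 μg), 18 h; replated 10,000 cells/well, 4 h; ligand or vehicle in quadruplicate for 18 h; luciferase read by Britelite Plus; signal as fold change over vehicle-treated cells. Mean ± s.e.m. (n=4); one-way ANOVA versus vehicle.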

SK-N-BE(2) = assay: Cytotoxicity in human SKNBE2 cells assessed as reduction in cell viability at 1.55 to 15 uM incubated for 18 hrs by Cell Titer-Glo assay; settings: dose 1.55-15 µM
Outline: (§2)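 Cells seeded 1.5 million per 10-cm dish; next day replated at 10,000 cells/well in 384-well format, 4 h, then ligand or vehicle (water, ethanol or DMSO by ligand) added in quadruplicate for 18 h; viability read by CellTiter-Glo luminescence. Mean ± s.e.m. (n=4), generally 2 independent experiments; one-way ANOVA versus vehicle.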

[2] = target: Nuclear receptor subfamily 4 group A member 2 (Homo sapiens) (UniProt P43354); assay: Modulation of full length human Nurr1 expressed in HEK293T cells co-transfected with luciferase reporter plasmid harboring NurRE response element assessed as decrease in luciferase activity at 1.55 to 15 uM incubated for 18 hrs by luciferase reporter gene assay; settings: filed as modulator, dose 1.55-15 µM
Nuclear receptor subfamily 4 group A member 2 (Homo sapiens), sequence (P43354 whole entry, the tested form may be a part): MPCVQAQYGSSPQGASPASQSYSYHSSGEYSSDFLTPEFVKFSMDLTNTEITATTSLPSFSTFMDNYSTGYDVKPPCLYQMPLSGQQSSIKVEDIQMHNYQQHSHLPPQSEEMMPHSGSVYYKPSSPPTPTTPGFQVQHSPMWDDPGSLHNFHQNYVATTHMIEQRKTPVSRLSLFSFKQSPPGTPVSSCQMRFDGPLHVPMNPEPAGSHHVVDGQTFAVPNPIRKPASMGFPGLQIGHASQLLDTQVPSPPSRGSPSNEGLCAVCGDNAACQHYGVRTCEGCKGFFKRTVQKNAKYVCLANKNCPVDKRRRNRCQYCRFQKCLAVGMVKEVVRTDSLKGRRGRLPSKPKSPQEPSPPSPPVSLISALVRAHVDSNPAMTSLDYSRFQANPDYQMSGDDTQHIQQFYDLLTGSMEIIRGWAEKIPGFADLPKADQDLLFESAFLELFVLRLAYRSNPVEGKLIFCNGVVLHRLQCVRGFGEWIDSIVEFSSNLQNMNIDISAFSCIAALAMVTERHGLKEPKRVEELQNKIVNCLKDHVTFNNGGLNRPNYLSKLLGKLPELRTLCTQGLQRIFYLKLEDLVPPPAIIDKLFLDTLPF
Outline: (§3)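 Cells transfected (Lipofectamine 2000, 18 h) with full-length Nurr1 expression plasmid (2 μg) and 3xNBRE- or 3xNurRE-luciferase reporter (6 μg), no internal control normalisation; replated 10,000 cells/well, 4 h; ligand or vehicle in quadruplicate for 18 h; Britelite Plus luminescence as fold change over vehicle. Mean ± s.e.m. (n=4); one-way ANOVA versus vehicle.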

[3] = target: Nuclear receptor subfamily 4 group A member 2 (Homo sapiens) (UniProt P43354); assay: Modulation of full length human Nurr1 expressed in […] cells co-transfected with luciferase reporter plasmid harboring NBRE response element assessed as decrease in luciferase activity at 1.55 to 15 uM incubated for 18 hrs by luciferase reporter gene assay; settings: SKNBE2, filed as modulator, dose 1.55-15 µM; outline: as §3
[4] = target: Nuclear receptor subfamily 4 group A member 2 (Homo sapiens) (UniProt P43354); assay: Modulation of full length human Nurr1 expressed in HEK293T cells co-transfected with luciferase reporter plasmid harboring NBRE response element assessed as decrease in luciferase activity at 1.55 to 15 uM incubated for 18 hrs by luciferase reporter gene assay; settings: filed as modulator, dose 1.55-15 µM; outline: as §3
[5] = target: Nuclear receptor subfamily 4 group A member 2 (Homo sapiens) (UniProt P43354); assay: Modulation of full length human Nurr1 expressed in […] cells co-transfected with luciferase reporter plasmid harboring NurRE response element assessed as decrease in luciferase activity at 1.55 to 15 uM incubated for 18 hrs by luciferase reporter gene assay; settings: SKNBE2, filed as modulator, dose 1.55-15 µM; outline: as §3
[6] = target: Nuclear receptor subfamily 4 group A member 2 (Homo sapiens) (UniProt P43354); assay: Modulation of full length human Nurr1 expressed in PC-12 cells co-transfected with luciferase reporter plasmid harboring NBRE response element assessed as decrease in luciferase activity at 1.55 to 15 uM incubated for 18 hrs by luciferase reporter gene assay; settings: filed as modulator, dose 1.55-15 µM; outline: as §3
SKNBE2 = assay: Modulation of Gal4-fused VP16 expressed in SKNBE(2) cells co-transfected with UAS repoter gene assessed as decrease in luciferase activity at 1.55 to 15 uM incubated for 18 hrs by luciferase reporter gene assay; settings: Human alphaherpesvirus 2, filed as modulator, dose 1.55-15 µM; outline: as §1
PC-12 [7] = assay: Cytotoxicity in rat PC-12 cells assessed as reduction in cell viability at 1.55 to 15 uM incubated for 18 hrs by Cell Titer-Glo assay; settings: pc-12, 18 h, dose 1.55-15 µM; outline: as §2
HEK293T = assay: Modulation of Gal4-fused VP16 expressed in HEK293T cells co-transfected with UAS repoter gene assessed as decrease in luciferase activity at 1.55 to 15 uM incubated for 18 hrs by luciferase reporter gene assay; settings: Human alphaherpesvirus 2, filed as modulator, dose 1.55-15 µM; outline: as §1
HEK-293T = assay: Cytotoxicity in human HEK293T cells assessed as reduction in cell viability at 1.55 to 15 uM incubated for 18 hrs by Cell Titer-Glo assay; settings: dose 1.55-15 µM; outline: as §2

With `CC[C@@]1(O)C(=O)OCc2c1cc1n(c2=O)Cc2cc3ccccc3nc2-1` [CAMPTOTHECIN] the Activity (PC-12 [1]) was “Active”, the Activity (SK-N-BE(2)) was “Toxic” and the Activity [2] was “Active”. For the same molecule, the Activity [3] was “Active”, the Activity [4] was “Active” and the Activity [5] was “Active”. For the same molecule, the Activity [6] was “Active”, the Activity (SKNBE2) was “Active” and the Activity (PC-12 [7]) was “Toxic”. For the same molecule, the Activity (HEK293T) was “Active” and the Activity (HEK-293T) was “Toxic”.
